Data on 4 molecules can be found in ChEMBL document CHEMBL1649308, “Affinity of the new cephalosporin CXA-101 to penicillin-binding proteins of Pseudomonas aeruginosa” (Antimicrob Agents Chemother, 2010).

Each structure is given as a SMILES string. In brackets after ≈: the same amount, converted by molar mass. Activity calls are given as the source filed them. No cut-off for these calls is given here.

For assay [1], the system named is Pseudomonas aeruginosa. In words: Antimicrobial activity against Pseudomonas aeruginosa PAO1 by broth microdilution method. It counts as functional. In short, it runs like this: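 MICs against strain PAO1 by standard CLSI broth microdilution (M100-S18).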
The subject of assay [2] is Pseudomonas aeruginosa. Briefly: Bactericidal activity against Pseudomonas aeruginosa PAO1 assessed as reduction in viable bacterial count at 2 X MIC after 8 hrs by time-kill analysis. The class given is functional. In outline:
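PAO1 grown overnight in Mueller-Hinton broth, diluted 1/100 and grown at 37°C, 180 rpm to mid-log phase (OD600 0.2). Then inoculated into MHB with 0, 0.5×, 1×, 2× or 4× MIC to an initial OD600 of 0.01 (ca. 10^7 CFU/ml). Viable counts taken by plating serial dilutions on MH agar over 8 h. Triplicate experiments, mean ± SD.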

The subject of assay [3] is Pseudomonas aeruginosa. Briefly: Induction of ampC mRNA expression in Pseudomonas aeruginosa PAO1 at 0.25 X MIC relative to untreated control. The class given is functional. In short, it runs like this:
(§1)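 Cells were exposed for 3 h to subinhibitory drug (1/2 or 1/4 MIC), alongside untreated cells. RNA was taken from log-phase LB cultures and DNase-treated (2 U, 30 min, 37°C). ampC mRNA was measured by real-time RT-PCR and normalized to rpsL. Values are the mean relative expression from at least three independent duplicate experiments.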

The subject of assay [4] is Pseudomonas aeruginosa. Briefly: Induction of ampC mRNA expression in Pseudomonas aeruginosa PAO1 at 0.5 X MIC relative to untreated control. It counts as functional. In outline: as §1
Assay [5] can be described thus: Inhibition of Pseudomonas aeruginosa PAO1 PBP1b by SDS-PAGE. In outline:
(§2)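 Membranes were prepared from late-log (OD600 1) LB cultures by sonication and two rounds of 150,000 × g ultracentrifugation in 20 mM KH2PO4-140 mM NaCl, pH 7.5. Membranes were preincubated 30 min at 37°C with drug (0.0156–2 μg/ml), then labeled with 25 μM Bocillin FL. Samples were run on SDS-PAGE and read by fluorescence (ex 488/em 530 nm). IC50 values come from triplicate experiments.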

Assay [6] in a line: Inhibition of Pseudomonas aeruginosa PAO1 PBP1c by SDS-PAGE. In outline: as §2
The nature of assay [7]: Inhibition of Pseudomonas aeruginosa PAO1 PBP2 by SDS-PAGE. In outline:
as §2

A short description of assay [8]: Inhibition of Pseudomonas aeruginosa PAO1 PBP3 by SDS-PAGE. In short, it runs like this:
as §2

Assay [9] is described as follows: Inhibition of Pseudomonas aeruginosa PAO1 PBP4 by SDS-PAGE. In short, it runs like this:
as §2

A short description of assay [10]: Inhibition of Pseudomonas aeruginosa PAO1 PBP5/6 by SDS-PAGE. In short, it runs like this:
as §2

Assay [11] concerns Pseudomonas aeruginosa. Briefly: Antimicrobial activity against Pseudomonas aeruginosa PAO1 assessed as appearance of long filaments at 0.5 X MIC after 2 hrs by Live/dead cell viability assay. It counts as functional, organism-based.
Assay [12] concerns Pseudomonas aeruginosa. In words: Antimicrobial activity against Pseudomonas aeruginosa PAO1 at 4 X MIC after 8 hrs by Live/dead cell viability assay. It counts as functional, organism-based.
Assay [13] relates to Pseudomonas aeruginosa. In words: Bactericidal activity against Pseudomonas aeruginosa PAO1 assessed as reduction in viable bacterial count at MIC after 8 hrs by time-kill analysis. The class given is functional. In outline:
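Overnight MHB cultures were diluted 1/100 and grown at 37°C, 180 rpm to OD600 0.2. Flasks of MHB with 0, 0.5×, 1×, 2× or 4× MIC were inoculated to OD600 0.01 (ca. 10^7 CFU/ml). Viable counts were followed over 8 h by plating serial dilutions on MH agar, with OD600 also read. Values are the mean ± SD of triplicate runs.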

The test system of assay [14] is Pseudomonas aeruginosa. In words: Induction of ampC mRNA expression in Pseudomonas aeruginosa PAO1 at 50 ug/ml relative to untreated control. The class given is functional. In short, it runs like this: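 The inducer was given at 50 μg/ml for 3 h, with an untreated comparison. RNA from log-phase LB cultures was DNase-treated, and ampC expression was quantified by real-time RT-PCR normalized to rpsL. Values are the mean of at least three independent duplicate experiments.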

For `CC(C)(O/N=C(\C(=O)N[C@@H]1C(=O)N2C(C(=O)[O-])=C(C[n+]3ccccc3)CS[C@H]12)c1csc(N)n1)C(=O)O` [CEFTAZIDIME], the minimum inhibitory concentration (MIC) (as a rule, the lowest concentration found to suppress growth) in the assay with Pseudomonas aeruginosa [1] came to 1 µg/mL (≈ 1.83 µM). Moreover, in the assay with Pseudomonas aeruginosa [2], the Activity is above 3. The “fold change (FC)” value in the assay with Pseudomonas aeruginosa [3] and in the assay on Pseudomonas aeruginosa [4] was 1.2 throughout. The half-inhibitory concentration (IC50) (as a rule, the midpoint of a concentration-inhibition curve) in assay [5] was 0.12 µg/mL (≈ 0.22 µM); in assay [6] it was above 2 µg/mL; in assay [7] it was above 2 µg/mL; in [8], 0.04 µg/mL (≈ 0.0732 µM); in assay [9] it was 1.23 µg/mL (≈ 2.25 µM); in [10] it was above 2 µg/mL. Besides, the result in the assay on Pseudomonas aeruginosa [11] and with Pseudomonas aeruginosa [12] was Active.
As for `Cn1c(N)c(NC(=O)NCCN)c[n+]1CC1=C(C(=O)O)N2C(=O)[C@@H](NC(=O)/C(=N\OC(C)(C)C(=O)[O-])c3nsc(N)n3)[C@H]2SC1` [CEFTOLOZANE], in the assay with Pseudomonas aeruginosa [1], the MIC was found to be 0.5 µg/mL (≈ 0.75 µM). The “fold change (FC)” value in the assay with Pseudomonas aeruginosa [13] was above 3; in the assay on Pseudomonas aeruginosa [3], 1.6; in the assay with Pseudomonas aeruginosa [4], 1.3. The IC50 in assay [5] was 0.07 µg/mL (≈ 0.105 µM); in [6], 0.64 µg/mL (≈ 0.96 µM); in assay [7], 1.36 µg/mL (≈ 2.04 µM); in assay [8], 0.02 µg/mL (≈ 0.03 µM); in [9] it was 0.29 µg/mL (≈ 0.435 µM); in assay [10], above 2 µg/mL. Also, the result with Pseudomonas aeruginosa [11] and in the assay with Pseudomonas aeruginosa [12] was Active.
Molecule `C[C@@H](O)[C@H]1C(=O)N2C(C(=O)O)=C(SCCNC=N)C[C@H]12` [IMIPENEM ANHYDROUS] gave a minimal inhibitory concentration (MIC) in the assay with Pseudomonas aeruginosa [1] of 1 µg/mL (≈ 3.34 µM). Further, the “fold change (FC)” value in the assay with Pseudomonas aeruginosa [3] worked out at 193.2; in the assay with Pseudomonas aeruginosa [4], 269.5. Besides, the IC50 in assay [5] is 0.13 µg/mL (≈ 0.434 µM); in assay [6] it was 0.08 µg/mL (≈ 0.267 µM); in assay [7] it was 0.08 µg/mL (≈ 0.267 µM); in assay [8], 0.12 µg/mL (≈ 0.401 µM); in assay [9] it was 0.02 µg/mL (≈ 0.0668 µM); in assay [10], 0.2 µg/mL (≈ 0.668 µM). For the same molecule, the result in the assay with Pseudomonas aeruginosa [11] and with Pseudomonas aeruginosa [12] was Active.
For the molecule `CO[C@@]1(NC(=O)Cc2cccs2)C(=O)N2C(C(=O)O)=C(COC(N)=O)CS[C@@H]21` [CEFOXITIN], the “fold change (FC)” value in the assay with Pseudomonas aeruginosa [14] came out at 50.
